Measured values from PMC4109288 (Lancet, 2012).
Marks after values point to notes of the source that are not given here.

How the values were obtained:
[1] = Phase I trial: safety and tolerability, adverse events; details: in vivo
tumour FDG uptake = assay: FDG-PET imaging at baseline and Week 2; assay type: in vivo, human; details: 35 mg QD–300 mg BID, Week 2
In short: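 Pharmacodynamic FDG-PET imaging at baseline and on Day 15 of daily dabrafenib-class dosing. Patients were in the accelerated dose-titration cohorts, which started at 12 mg daily on 21-day cycles.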

[2] = tested on: V600 BRAF-mutant melanoma with untreated brain metastases; assay: RP2D expansion, brain lesion assessment by MRI and PFS; assay type: in vivo, human
In short: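 Expansion cohort of patients with asymptomatic, untreated brain metastases ≥3 mm and no prior resection, stereotactic radiosurgery or whole-brain radiotherapy, given 150 mg BID. BRAF was centrally genotyped. Lesions were imaged by gadolinium-enhanced T1-weighted MRI, first at 6 weeks and then every 9 weeks. Sum of diameters of lesions ≥3 mm at baseline was expressed as % change from baseline. RECIST 1.0 applied. PFS by Kaplan–Meier.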

[3] = tested on: non-V600E BRAF-mutant melanoma; assay: Tumour response and PFS in melanoma with non-V600E BRAF mutations; assay type: in vivo, human
In short: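 Melanoma patients with V600K or non-V600 or complex BRAF mutations, treated at all dose levels (titration from 12 mg daily, 21-day cycles). Response was assessed by RECIST 1.0 with restaging at 9 or 6 weeks, then every 9 weeks, and 95% exact CIs were given. PFS was estimated by Kaplan–Meier from first dose. Treatment duration ran from first dose to last dose or the 25 March 2011 data cut.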

BRAF wild-type melanoma = assay: Tumour response in BRAF wild-type melanoma; assay type: in vivo, human; details: three patients with BRAF wild-type melanoma
In short: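 Patients had histologically confirmed incurable solid tumours, ECOG ≤1, and received accelerated dose titration from 12 mg daily on 21-day cycles until progression or intolerable toxicity. Response was assessed by RECIST 1.0. Baseline imaging was within 35 days. Restaging was at 9 weeks (escalation) or 6 weeks (expansion), then every 9 weeks.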

[4] = cited from earlier work; for Penetration of the blood-brain barrier: in vivo
[5] = tested on: BRAF-mutant metastatic melanoma; details: cited from earlier work
[6] = tested on: K601E BRAF-mutant cell line; details: cited from earlier work
[7] = among the eight patients who progressed

CC(C)(C)c1nc(-c2cccc(NS(=O)(=O)c3c(F)cccc3F)c2F)c(-c2ccnc(N)n2)s1 [dabrafenib, Dabrafenib]
Patients experiencing AEs higher than grade 2 ([1]; human): 24% | Patients requiring dose reductions ([1]; human): 7% | Patients requiring dose reductions for fatigue ([1]; human): 2% | Patients requiring dose reductions for neutropenia ([1]; human): 1% | Patients requiring dose reductions for pyrexia ([1]; human): 3% | Patients with arthralgia of grade 2 or higher ([1]; human): less than 5% | Patients with dose-limiting toxicities (DLTs) ([1]; human): three of 20 | Patients with pyrexia as a serious AE ([1]; human): 4% | Patients with treatment-related actinic keratosis ([1]; human): 10% | Patients with treatment-related fatigue grade 2 or higher ([1]; human): 8% | Patients with treatment-related hyperkeratosis ([1]; human): 26% | Patients with treatment-related hyperkeratotic lesions of grade 2 or above ([1]; human): 3% | Patients with treatment-related pyrexia ([1]; human): 20% | Patients with treatment-related pyrexia grade 2 or higher ([1]; human): 6% | Range of onset of cutaneous SCC ([1]; human): 9 to 217 days | Range of time to first pyrexia ([1]; human): 1 to 532 days | Treatment-related cutaneous squamous cell carcinoma, grade 2 or higher, Total ([1]; human): 20 (11) ^* n (%) | Treatment-related cutaneous squamous cell carcinoma, toxicity grade 2 ([1]; human): 0 n (%) | Treatment-related cutaneous squamous cell carcinoma, toxicity grade 3 ([1]; human): 20 (11) n (%) | Treatment-related fatigue, grade 2 or higher, Total ([1]; human): 14 (8) n (%) | Treatment-related fatigue, toxicity grade 2 ([1]; human): 12 (7) n (%) | Treatment-related fatigue, toxicity grade 3 ([1]; human): 2 (1) n (%) | Treatment-related pyrexia, grade 2 or higher, Total ([1]; human): (6) n (%) | Treatment-related pyrexia, toxicity grade 2 ([1]; human): 10 (5) n (%) | Treatment-related pyrexia, toxicity grade 3 ([1]; human): 1 (<1) n (%) | Non-cutaneous SCC [1]: not observed | Patients with keratoacanthoma [1]: three | Photosensitivity [1]: not observed | Recurrence or metastasis of cutaneous SCC after local excision [1]: no recurrence or metastasis was observed | Patients with decrease in mean SUVmax of tumour FDG uptake vs baseline (tumour FDG uptake; 53 of 56 patients): 95% | Median decrease in mean SUVmax of tumour FDG uptake (tumour FDG uptake; 56 patients): 60% | Range of percentage change from baseline in mean SUVmax (tumour FDG uptake; 56 patients): −100% to 19 | Patients achieving complete resolution of all brain lesions ([2]; RP2D): four of ten | Patients with decreasing size of extracranial metastases ([2]; among patients with responding brain lesions): all nine | Patients with site of progression in extracranial sites alone [2, 7]: three | Patients with site of progression in the brain alone [2, 7]: three | Survival at 5 months ([2]; n=10): All patients were alive at 5 months | Time at which the most durable responder met criteria for progressive disease ([2]; remains on study at 19 months): 15 months | Patients who received treatment for at least 6 months ([3]; V600K, all dose levels, nine patients): 50% | Responses ([3]; three patients with non-V600 or complex BRAF mutations): no responses were observed | Responses (BRAF wild-type melanoma): no responses were observed | Penetration of the blood-brain barrier [4]: neither vemurafenib nor dabrafenib demonstrate penetration | Penetration of the intact blood–brain barrier by the parent drug ([4]; preclinical, after single-dose administration, ref unpublished data): minimal penetration

CCCS(=O)(=O)Nc1ccc(F)c(C(=O)c2c[nH]c3ncc(-c4ccc(Cl)cc4)cc23)c1F [vemurafenib]
Reduction in risk of death ([5]; Phase III, first-line vs dacarbazine, V600E mutant metastatic melanoma): 63% | Unconfirmed responses ([5]; V600E BRAF-mutant metastatic melanoma, Phase I): 81% | Confirmed response rate ([5]; V600E-mutant BRAF metastatic melanoma, Phase III vs dacarbazine): 48% | Photosensitivity [5]: commonly reported | Response rate ([5]; ten of 336 patients carrying the V600K mutation, Phase III): 40% | Penetration of the blood-brain barrier [4]: neither vemurafenib nor dabrafenib demonstrate penetration | Inhibition in cell line with K601E mutation [6]: less inhibition
